Test results: ChEMBL document CHEMBL2021854, “2-Aminopyrimidine based 4-aminoquinoline anti-plasmodial agents. Synthesis, biological activity, structure-activity relationship and mode of action studies” (Eur J Med Chem, 2012)

What was measured:
[1] = Inhibition of beta-hematin formation assessed as Ferriprotoporphyrin IX biomineralisation after 24 hrs; assay type: functional
In short: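 Hemin (0.5 mg/ml in DMSO) was mixed with 0.5 M sodium acetate pH 4.4 and compound, then incubated for 24 h at 37 °C. The pellet was washed with DMSO to remove unreacted hemin and dissolved in 0.1 N NaOH, with A405 read. Percent inhibition was taken versus solvent control, and IC50 by curve fitting.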

Influenza A virus [2] = assay: Antiviral activity against Influenza A virus H3N2 infected in MDCK cells assessed as inhibition of virus-induced cytopathogenicity after 4 days by colorimetric formazan-based MTS assay; assay type: functional, organism-based; conditions: 96 h
[3] = Cytotoxicity against african green monkey Vero cells assessed as minimum compound concentration required to causes microscopically detectable alteration of normal cell morphology; assay type: cell-based; conditions: chlorocebus sabaeus
In short: (§1)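 Confluent, non-proliferating cell cultures were exposed to the compounds. The endpoint was the minimum concentration producing a microscopically detectable alteration of normal cell morphology.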

[4] = Cytotoxicity against MDCK cells assessed as cell viability by colorimetric formazan-based MTS assay; set-up: species or system Canis lupus familiaris; conditions: dog, MDCK cells
In short: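 Cytotoxicity on MDCK cells; 50% cytotoxic concentration from cell viability measured by colorimetric formazan-based MTS assay.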

[5] = tested on: Respiratory syncytial virus; assay: Antiviral activity against Respiratory syncytial virus infected in human HeLa cells assessed as inhibition of virus-induced cytopathogenicity after 4 days; assay type: functional, organism-based; conditions: 96 h
In short: (§2)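 Confluent HEL, Vero or HeLa monolayers were inoculated with 100 CCID50 of virus in the presence of varying concentrations of compound. Cytopathicity was scored when it reached completion in untreated, virus-infected control cultures.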

Coxsackievirus B4 = assay: Antiviral activity against Coxsackie virus B4 infected in human HeLa cells assessed as inhibition of virus-induced cytopathogenicity after 4 days; assay type: functional, organism-based; conditions: Enterovirus B, 96 h; in short: as §2
Influenza B virus = assay: Antiviral activity against Influenza B virus infected in MDCK cells assessed as reduction visual scoring of virus-induced cytopathogenicity after 4 days; assay type: functional, organism-based; conditions: 96 h
In short: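 MDCK monolayers infected with 100 CCID50 of influenza A (H1N1 or H3N2) or influenza B, with varying compound concentrations. Cytopathicity read when untreated infected controls reached complete CPE.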

Human respirovirus 3 = assay: Antiviral activity against Parainfluenza-3 virus infected in african green monkey Vero cells assessed as inhibition of virus-induced cytopathogenicity after 4 days; assay type: functional, organism-based; conditions: Human respirovirus 3, Vero, 96 h; in short: as §2
[6] = tested on: Vesicular stomatitis virus; assay: Antiviral activity against Vesicular stomatitis virus infected in HeLa cells assessed as inhibition of virus-induced cytopathogenicity after 4 days; assay type: functional, organism-based; conditions: 96 h
In short: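 Confluent HEL or HeLa monolayers infected with 100 CCID50 of virus in the presence of varying compound concentrations.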

Influenza A virus [7] = assay: Antiviral activity against Influenza A virus H1N1 infected in MDCK cells assessed as inhibition of virus-induced cytopathogenicity after 4 days by colorimetric formazan-based MTS assay; assay type: functional, organism-based; conditions: 96 h
[8] = Cytotoxicity against MDCK cells assessed as minimum compound concentration required to causes microscopically detectable alteration of normal cell morphology; assay type: cell-based, Canis lupus familiaris; conditions: dog; in short: as §1
[9] = Cytotoxicity against human HeLa cells assessed as minimum compound concentration required to causes microscopically detectable alteration of normal cell morphology; assay type: cell-based; in short: as §1
Sindbis virus = assay: Antiviral activity against Sindbis virus infected in african green monkey Vero cells assessed as inhibition of virus-induced cytopathogenicity after 4 days; assay type: functional, organism-based; conditions: 96 h; in short: as §2

| Compound | IC50 [1] [µM] | EC50 (Influenza A virus [2]) [µM] | MCC [3] [µM] | CC50 [4] [µM] | EC50 [5] [µM] | EC50 (Coxsackievirus B4) [µM] | EC50 (Influenza B virus) [µM] | EC50 (Human respirovirus 3) [µM] | EC50 [6] [µM] | EC50 (Influenza A virus [7]) [µM] | MCC [8] [µM] | MCC [9] [µM] | EC50 (Sindbis virus) [µM] |
| --- | --- | --- | --- | --- | --- | --- | --- | --- | --- | --- | --- | --- | --- |
| CCN(CC)CCCC(C)Nc1ccnc2cc(Cl)ccc12 (stereo not drawn) [CHLOROQUINE] | 18 |  |  |  |  |  |  |  |  |  |  |  |  |
| NC(=O)c1ncn([C@@H]2O[C@H](CO)[C@@H](O)[C@H]2O)n1 [RIBAVIRIN] |  | 5.6 | > 250 | > 100 | > 250 | > 250 | 7 | 29 | > 250 | 6.7 | > 100 | > 250 | > 250 |
